Our source for the pA2 values is ChEMBL document CHEMBL1124301, “Enantioselectivity of muscarinic antagonists. 2,2-Dicyclohexyl-5-[(dimethylamino)methyl]-1,3-oxathiolane methiodides and related 3-oxides” (J Med Chem, 1988).

Test [1] concerns the target Muscarinic acetylcholine receptor. Briefly: Antagonist activity against Muscarinic acetylcholine receptor of rat bladder. Type of test: functional. In a few lines: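 Longitudinal bladder strip (2 mm wide, urethra to apex) in PSS at 37 °C, recorded isometrically, equilibrated 30 min. Carbachol dose-response curves run at 30-min intervals, with the second taken as control. After 30 min antagonist incubation, the curve was repeated.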

Test [2] has the same target. Briefly: Antagonist activity against Muscarinic acetylcholine receptor of guinea pig heart. Type of test: functional, Cavia porcellus.
For test [3] the target is unchanged. In words: Antagonist activity against Muscarinic acetylcholine receptor of guinea pig ileum. The format is functional, tissue-based, Cavia porcellus.
Test [4] has the same target. Briefly: Antagonist activity against Muscarinic acetylcholine receptor of guinea pig heart. Type of test: functional, Cavia porcellus.

Values joined by “and” are separate entries in the source; they are usually repeats but may differ in a detail not shown here. Identical values can stand only once.

A word on the pA2: it is the negative logarithm of the molar antagonist concentration that doubles the agonist concentration needed for the same response.

On to `C[N+](C)(C)C[C@@H]1C[S@@+]([O-])C(C2CCCCC2)(C2CCCCC2)O1.[I-]` (racemic), for which the pA2 in test [1] is 6.03; in test [2], 6.77 and 6.63; in test [3], 6.24.
Consider `C[N+](C)(C)C[C@@H]1C[S@+]([O-])C(C2CCCCC2)(C2CCCCC2)O1.[I-]` (racemic), for which the pA2 in test [1] is 5.99; in test [2] it was 6.27 and 6.06; in test [3], 6.4.
For the compound `C[N+](C)(C)C[C@@H]1CSC(C2CCCCC2)(C2CCCCC2)O1.[I-]` (racemic), the pA2 in test [1] is 6.26; in test [2], 6.38; in test [3] it was 6.95; in test [4], 6.12.
`C[N+](C)(C)C[C@@H]1CSC(C2CCCCC2)(C2CCCCC2)O1.[I-]` (stereo in doubt; (+)-2): the pA2 in test [1] is 6.28; in test [2], 6.37 and 6.42; in test [3] it was 6.98.
For the compound `C[N+](C)(C)C[C@@H]1C[S@@+]([O-])C(C2CCCCC2)(C2CCCCC2)O1.[I-]` (stereo in doubt; (+)-4), the pA2 in test [1] is 5.51; in test [2] it was 5.55 and 5.4; in test [3] it was 5.81.
Take `C[N+](C)(C)C[C@@H]1C[S@+]([O-])C(C2CCCCC2)(C2CCCCC2)O1.[I-]` (stereo in doubt; (+)-6): the pA2 was 6.27 in test [1]; 6.45 and 6.31 in test [2]; 6.32 in test [3].
Consider `C[N+](C)(C)C[C@@H]1CSC(C2CCCCC2)(C2CCCCC2)O1.[I-]` (stereo in doubt; (-)-2), for which the pA2 was 6.34 in test [1]; 6.02 and 6.05 in test [2]; 6.92 in test [3].
In the case of `C[N+](C)(C)C[C@@H]1C[S@@+]([O-])C(C2CCCCC2)(C2CCCCC2)O1.[I-]` (stereo in doubt; (-)-4), the pA2 in test [1] is 6.36; in test [2], 6.79 and 6.65; in test [3], 6.69.
Regarding `C[N+](C)(C)C[C@@H]1C[S@+]([O-])C(C2CCCCC2)(C2CCCCC2)O1.[I-]` (stereo in doubt; (-)-6), the pA2 in test [1] is 5.48; in test [2], 5.61 and 5.59; in test [3], 5.92.
